Laboratory results published in ChEMBL document CHEMBL3112563, “The benzimidazole based drugs show good activity against T. gondii but poor activity against its proposed enoyl reductase enzyme target” (Bioorg Med Chem Lett, 2014).
In brackets after ≈: the same amount, converted by molar mass. Activity calls are given as the source filed them. No cut-off for these calls is given here.

Columns and labels:
PC-3 = assay: Cytotoxicity against human PC3 cells at 10 uM after 96 hrs by luciferase reporter gene assay; assay type: cell-based; conditions: pc-3, 96 h
How it was run: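 Confluent luciferase-expressing PC3-Luc cells in phenol red-free DMEM (10% FCS, 1% L-glutamine, 1% penicillin-streptomycin) given compound at 10 nM–10 µM. D-luciferin potassium salt added at 150 µg/ml at 48 and 96 h, then bioluminescence imaged for 1 min. Cytotoxicity taken as loss of signal. Controls: 1% Triton X (positive) and vehicle.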

Toxoplasma gondii [1] = assay: Antiparasitic activity against tachyzoite stage of Toxoplasma gondii RH infected in HFF assessed as inhibition of parasite growth after 72 hrs by yellow fluorescence reporter gene assay; assay type: functional
How it was run: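 HFF infected with 3200 RH-YFP tachyzoites (type 1, stably transfected with yellow fluorescence gene) and treated with compound at the indicated concentrations. Relative YFP fluorescence read after 72 h at excitation/emission 510/540 nm. Controls: pyrimethamine/sulfadiazine (positive), 0.1% DMSO (negative).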

Toxoplasma gondii [2] = assay: Antiparasitic activity against tachyzoite stage of Toxoplasma gondii PRU infected in HFF assessed as inhibition of parasite growth at 10 uM after 72 hrs by yellow fluorescence reporter gene assay; assay type: functional
[3] = biological target: T1, Enoyl-acyl carrier reductase (Toxoplasma gondii, UniProt Q6UCJ9); assay: Inhibition of Toxoplasma gondii enoyl-ACP reductase-NADH complex
T1 sequence (Q6UCJ9 whole entry): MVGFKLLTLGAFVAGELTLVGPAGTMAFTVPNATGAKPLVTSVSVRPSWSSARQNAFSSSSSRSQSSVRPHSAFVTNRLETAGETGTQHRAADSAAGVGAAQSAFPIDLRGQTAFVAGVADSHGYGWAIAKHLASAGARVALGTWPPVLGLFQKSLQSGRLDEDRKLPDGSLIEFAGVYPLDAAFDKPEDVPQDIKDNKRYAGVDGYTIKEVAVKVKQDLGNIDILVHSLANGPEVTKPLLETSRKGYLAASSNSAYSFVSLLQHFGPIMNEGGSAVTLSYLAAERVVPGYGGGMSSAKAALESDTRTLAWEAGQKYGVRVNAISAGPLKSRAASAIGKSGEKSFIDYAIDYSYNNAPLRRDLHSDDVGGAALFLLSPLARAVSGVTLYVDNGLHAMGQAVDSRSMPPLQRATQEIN

HFF = assay: Cytotoxicity against HFF assessed as cell viability at 10 uM after 72 hrs by WST-1 assay; assay type: cell-based; conditions: human
How it was run: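 Host HFF incubated with compound at 10 µM for 72 h. Viability read by WST-1 staining. DMSO at several concentrations in the culture medium gave a standard toxicity curve.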

SMILES	Activity (PC-3)	MIC50 (Toxoplasma gondii [1]) [µM]	inhibition (Toxoplasma gondii [2])	IC50 [3] [nM]	Activity (HFF)
Cc1ccc(Cn2cnc3cc(C)c(C)cc32)cc1	Non-toxic	> 10	Active	> 1000	Non-toxic
Cc1cc2ncn(Cc3ccc(Cl)cc3)c2cc1C	Non-toxic	4 (≈ 1.08 µg/mL)		> 1000	Non-toxic
Cc1cc2ncn(Cc3ccc(Cl)c(Cl)c3)c2cc1C	Non-toxic	2.5 (≈ 0.763 µg/mL)	Active	> 1000	Non-toxic
